Most compounds without a hit are left out; they make up all but 2.3% or so of the library.
TRPC4 agonist = activators of mouse TRPC4 channel | Q9QUQ5 | HEK293 TRPC4beta/mu-opioid, Fluo4 calcium fluorescence; active compounds read high | B-score at 10 µM | 310,000 tested, 0.49% active | AID 2237;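 active means B-score above 5 SD of library B-scores, and initial fluorescence ratio not above library mean plus 5 SD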;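 further: positive B-score marks a calcium rise read as TRPC4 activation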
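Assay system – TRPC4beta and mu-opioid receptor HEK293 stable cells · Measured by – Fluo4 fluorescence, kinetic · Schedule – dye loading 45 min room temperature, 110 s kinetic read · Read-out – B-scored integrated calcium fluorescence ratio · Controls – buffer and maximal DAMGO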
TRPC4 inh = blocks the mouse TRPC4 cation channel | Q9QUQ5 | HEK293 TRPC4beta/mu-opioid, DAMGO-evoked Fluo4 calcium flux; active compounds read low | B-score at 10 µM | 300,000 tested, 0.39% active;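 active means B-score over 3 SD under the library average, no early fluorescence shift, positive overall ratio signal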
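test system = HEK293 cells with stable TRPC4beta plus mu-opioid receptor expression | detection = Fluo4 Ca2+ flux fluorescence | read-out = integrated fluorescence ratio relative to baseline, converted to per-well B score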
TRPC6 act = activates the mouse TRPC6 cation channel; Q61143; HEK293-TRPC6 membrane potential dye fluorescence; active compounds read high; AID 2550; 310,000 tested, 0.13% active; B-score at 10 µM;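 active means B-score of the integrated fluorescence ratio above library mean plus 3 SD, and starting fluorescence ratio within library mean plus 5 SD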;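 further: higher score means more depolarization so channel activation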
Target sequence (Q61143 whole entry, looked up): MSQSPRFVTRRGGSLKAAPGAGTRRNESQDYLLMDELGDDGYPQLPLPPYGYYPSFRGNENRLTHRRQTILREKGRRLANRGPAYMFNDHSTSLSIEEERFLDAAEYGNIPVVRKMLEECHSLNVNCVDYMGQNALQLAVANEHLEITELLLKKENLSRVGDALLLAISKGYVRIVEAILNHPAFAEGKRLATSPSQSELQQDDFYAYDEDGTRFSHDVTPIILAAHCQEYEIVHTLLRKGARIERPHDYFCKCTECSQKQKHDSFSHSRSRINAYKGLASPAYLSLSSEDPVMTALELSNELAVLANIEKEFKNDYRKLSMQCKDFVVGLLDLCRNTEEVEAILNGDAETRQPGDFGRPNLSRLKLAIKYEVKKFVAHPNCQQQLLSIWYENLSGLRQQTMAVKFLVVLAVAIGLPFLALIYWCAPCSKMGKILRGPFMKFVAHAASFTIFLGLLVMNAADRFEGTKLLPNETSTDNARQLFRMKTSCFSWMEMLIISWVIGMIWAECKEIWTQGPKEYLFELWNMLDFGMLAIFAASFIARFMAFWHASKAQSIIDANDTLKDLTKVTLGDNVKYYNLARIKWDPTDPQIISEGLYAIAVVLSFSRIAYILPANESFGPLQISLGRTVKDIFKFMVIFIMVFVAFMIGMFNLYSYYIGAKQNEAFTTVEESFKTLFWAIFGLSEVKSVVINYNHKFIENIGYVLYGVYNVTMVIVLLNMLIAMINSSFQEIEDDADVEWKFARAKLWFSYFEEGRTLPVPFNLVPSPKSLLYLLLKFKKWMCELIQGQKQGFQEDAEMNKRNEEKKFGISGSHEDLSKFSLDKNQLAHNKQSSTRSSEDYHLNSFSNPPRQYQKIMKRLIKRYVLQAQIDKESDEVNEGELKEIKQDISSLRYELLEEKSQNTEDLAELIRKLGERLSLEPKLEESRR
TRPC4 potent = allosterically enhances the mouse TRPC4 cation channel. Q9QUQ5. HEK293 TRPC4beta/mu-opioid, DAMGO EC20, Fluo-4 Ca2+ flux; active compounds read high. 310,000 tested, 0.42% active. B-score at 10 µM;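 active means B-score of calcium response area above 5 SD of library B-scores, with initial fluorescence ratio within 5 SD of library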;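 further: B-score of integrated fluorescence ratio over time as area under calcium response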
TRPC6 inh = blocks the mouse TRPC6 cation channel; HEK293-TRPC6, membrane potential dye, ACh-evoked depolarization; active compounds read low; B-score at 10 µM; 310,000 tested, 1.1% active; AID 2553;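 active means B-score under library mean minus 3 SD, initial fluorescence not abnormally high, positive integrated signal ratio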;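 further: B-score derived from integrated fluorescence ratio over the kinetic read; more negative B-score means stronger inhibition of depolarization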
HEK293 MPD ctr = parental HEK293 nonspecific activity of TRPC6 modulators. shares compounds with TRPC6 inh. membrane potential dye fluorescence. membrane potential signal change, % at 10 µM. 2,400 tested, 51% active. AID 488924;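 active means membrane potential signal moves up or down beyond 5 SD from buffer-only wells, on both duplicate plates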
HEK293 MPD ctr 2 = second check of TRPC6 modulator effects in parental HEK293 cells; shares compounds with TRPC6 inh; membrane potential dye fluorescence; after compound, maximal acetylcholine stimulation; inhibition, % at 10 µM; 2,400 tested, 14% active;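 active means membrane potential signal drops by more than 5 SD from the mean control signal, in both duplicate plates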;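 further: plate controls were acetylcholine ECmax control wells for no effect and buffer only wells for full effect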
TRPC4 ctr mod = tests whether TRPC6 modulators also affect mouse TRPC4. HEK293 TRPC4/mu-opioid, membrane potential fluorescence. 2,400 tested, 69% active. percent change from control (negative = decrease, positive = increase), % at 10 µM. shares compounds with TRPC6 inh;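 active means membrane potential signal moved up or down beyond 5 SD of buffer control wells, in both duplicate plates, actives on both sides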;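 further: plate controls were assay buffer wells for no effect and DAMGO maximal-effect wells for full effect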
TRPC4 ctr inh 2 = second check of whether TRPC6 modulators also affect mouse TRPC4; shares compounds with TRPC6 inh; HEK293 TRPC4/mu-opioid, membrane potential dye fluorescence; stimulated with maximal-effect DAMGO; inhibition, % at 10 µM; 2,400 tested, 55% active; AID 488928;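 active means drop in membrane potential signal beyond 5 SD of the control wells in both duplicate plates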;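 further: TRPC4 counter screen for TRPC6 hits run under conditions tuned for TRPC6 not TRPC4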
TRPC6 block conf = confirmation of mouse TRPC6 inhibitors | 3,300 tested, 43% active | HEK293-TRPC6, membrane potential dye, ACh-evoked depolarization | inhibition, % at 10 µM | shares compounds with TRPC6 inh | AID 488960;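 active means fluorescence ratio falls more than 5 SD below the full-stimulation control mean, in both duplicate runs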;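 further: integrated fluorescence ratio of peak minus minimum over baseline after agonist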
TRPC6 act confirm = confirmation of mouse TRPC6 activators; activation, % at 10 µM; shares compounds with TRPC6 inh; 2,800 tested, 11% active; HEK293-TRPC6 membrane potential dye fluorescence, FDSS;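 active means ratio signal rise beyond 5 SD above unstimulated control wells' mean, seen in both duplicate runs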;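 further: plate controls were buffer EC0 wells for no effect and acetylcholine ECmax response for full effect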
Starred values were filed as active, the others as inactive; i = inactive; x = no result shown.

SMILES	TRPC4 agonist	TRPC4 inh	TRPC6 act	TRPC4 potent	TRPC6 inh	HEK293 MPD ctr	HEK293 MPD ctr 2	TRPC4 ctr mod	TRPC4 ctr inh 2	TRPC6 block conf	TRPC6 act confirm
COC(=O)[C@@H](NC(=O)N1CCN(c2cccc(C(F)(F)F)c2)CC1)C(C)C	i	i	i	i	-6.4*	i	i	i	i	i	i
O=C(CCC(=O)OCC(=O)c1ccc(C(F)(F)F)cc1)OCC(=O)c1ccc(C(F)(F)F)cc1	i	i	i	i	i	x	x	x	x	x	x
COC(=O)c1cc(NC(=O)CSc2nnc(N)s2)ccc1Cl	i	i	i	i	-7.1*	i	i	i	i	i	i
N=c1c(C(=O)NCc2ccc(F)cc2)cc2c(=O)n3ccccc3nc2n1CC1CCCO1 (centres undefined)	i	i	i	i	-6.7*	i	i	-38%*	54%*	59%*	i
COc1ccc(C)cc1S(=O)(=O)NCC(c1ccco1)N1CCc2ccccc2C1 (centres undefined)	i	i	i	i	i	x	x	x	x	x	x
Nc1nc(-c2ccc3ccccc3c2)c(C2(O)C(=O)Nc3c(Br)cc(F)cc32)s1 (centres undefined)	i	i	i	i	i	x	x	x	x	x	x
O=[N+]([O-])c1cccc(NC(=S)N2CCc3ccccc32)c1	i	i	i	i	i	x	x	x	x	x	x
CN(C)CCN(C(=O)C1CCN(S(=O)(=O)c2cccs2)CC1)c1nc2ccccc2s1	i	i	i	i	i	x	x	x	x	x	x
CCc1ccc(NC(=O)CSc2nc3ccccc3c(=O)n2CCCC(=O)NCCCN2CCOCC2)cc1	i	i	i	i	i	x	x	x	x	x	x
FC(F)(F)c1cc(CCN2CCNC[C@@H]2Cc2ccccc2)cc(C(F)(F)F)c1	i	i	i	i	-5.6*	i	i	i	48%*	i	i
CC1CC(NC(=O)/C=C/C(=O)O)CC(C)(C)C1 (centres undefined)	i	i	i	i	i	x	x	x	x	x	x
CN1CCN(Cc2ccc(Sc3ccc(Cl)cc3)c([N+](=O)[O-])c2)CC1	i	i	i	i	-6.5*	i	i	-14%*	52%*	44%*	i
CCOC(=O)N1CCN(C(=O)c2ccccc2Oc2ccccc2)CC1	i	i	i	i	-6.1*	94%*	i	26%*	i	67%*	x
O=C1NC(Cc2c[nH]c3ccccc23)C(=O)N1Cc1ccc(CN2C(=O)NC(Cc3c[nH]c4ccccc34)C2=O)cc1 (centres undefined)	i	i	i	i	-5.3*	i	i	i	i	i	i
CC(C)(C)NCc1cc(Cl)ccc1OCc1ccccc1F	i	i	18*	i	-8.1*	488%*	i	106%*	84%*	100%*	152%*
O=C1CC(N2CCc3ccccc32)C(=O)N1c1ccc(F)cc1 (centres undefined)	i	i	i	i	i	x	x	x	x	x	x
CCN(CC)CCCN(C(=O)c1ccc(Br)cc1)c1nc(-c2ccc(OC)cc2)cs1	i	i	i	i	-6.2*	i	i	i	72%*	53%*	i
CCOC(=O)c1ccccc1NC(=O)COC(=O)C1CCCC1	i	i	14*	i	-8.1*	137%*	i	32%*	i	58%*	118%*

From PubChem
